For three compounds, EC50, LC50 and ED50 results are on record in ChEMBL document CHEMBL1142577, “Asimitrin and 4-hydroxytrilobin, new bioactive annonaceous acetogenins from the seeds of Asimina triloba possessing a bis-tetrahydrofuran ring” (J Nat Prod, 2005).

Converted amounts (≈) assume the structure as drawn.

One series has as its system A498. The series can be described thus: Cytotoxicity against human A-498 cells after 7 days by MTT assay. Particulars: A498, 168 h, read-out: ED50 (the source's name). It is filed as functional. In short, it runs like this: (§1)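 Seven-day in vitro MTT cytotoxicity test on human tumour lines, run with adriamycin as positive control under standard protocols. Cell line origins: A-549 lung carcinoma, MCF-7 breast carcinoma, HT-29 colon adenocarcinoma, A-498 kidney carcinoma, PC-3 prostate adenocarcinoma, MIA PaCa-2 pancreatic carcinoma.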
For orientation: Formazan colour is commonly taken as a measure of viable cells.

The next series has as its system Artemia. The series can be described thus: Toxicity in brine shrimp. It is filed as organism-based. The following applies: in vivo. The gist of the method: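 Brine shrimp lethality test (BST) on brine shrimp larvae, run routinely on extracts, fractions and isolated compounds, with lethality as the read-out.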
A further series has as its system MIA PaCa-2. The series can be described thus: Cytotoxicity against human MIA PaCa2 cells after 7 days by MTT assay. It is filed as functional. The gist of the method: as §1
The next series deals with PC-3. The series can be described thus: Cytotoxicity against human PC-3 cells after 7 days by MTT assay. It is filed as functional. In short, it runs like this: as §1
Another series relates to HT-29. Kind of series: Cytotoxicity against human HT-29 cells after 7 days by MTT assay. It is filed as functional. The gist of the method:
as §1

In a further series the test system is MCF7. Kind of series: Cytotoxicity against human MCF7 cells after 7 days by MTT assay. It is filed as functional. The following applies: MCF7, 168 h, read-out: ED50 (the source's name). The gist of the method: as §1
The subject of the next series is A549. The series can be described thus: Cytotoxicity against human A549 cells after 7 days by MTT assay. The class given is functional. The following applies: A549, 168 h, read-out: ED50 (the source's name). In short, it runs like this: as §1

As to `CCCCCCCCCC[C@@H](O)[C@H]1CC[C@@H]([C@H]2CC[C@H]([C@H](O)CCCCC(O)CCCCC[C@@H](O)CC3=C[C@H](C)OC3=O)O2)O1` (stereo not given in full), the EC50 was determined as 0.0362 µg/mL (≈ 0.0567 µM) in the series on A498, 3.79 µg/mL (≈ 5.93 µM) in the series on MCF7 and 1.54 µg/mL (≈ 2.41 µM) in the series on A549. Further, the LC50 with Artemia is given as 7 ×10⁻² ug/ml. Also, the ED50 in the series on MIA PaCa-2 is reported as 2.01 ×10⁻⁴ ug/ml; in the series on PC-3 it was 2.01 ×10⁻⁴ ug/ml; in the series on HT-29, 1.54 ×10⁻⁶ ug/ml.

`CCCCCCCCCC[C@@H](O)[C@H]1CC[C@H]([C@H]2C[C@@H](O)[C@H]([C@H](O)CCCCCCCCCC[C@@H](O)CC3=C[C@H](C)OC3=O)O2)O1` [ASIMITRIN]: the EC50 came to 0.75 µg/mL (≈ 1.17 µM) in the series on A498, 2.12 µg/mL (≈ 3.32 µM) in the series with MCF7 and 1.19 µg/mL (≈ 1.86 µM) in the series with A549. This compound also returned an LC50 with Artemia of 2.07 ×10⁻² ug/ml. Also, the ED50 is 2.11 ×10⁻⁴ ug/ml with MIA PaCa-2, 1.72 ×10⁻⁶ ug/ml with PC-3 and 1.19 ×10⁻⁴ ug/ml with HT-29.

Turning to `COc1cccc2c1C(=O)c1c(O)c3c(c(O)c1C2=O)C[C@@](O)(C(=O)CO)C[C@@H]3O[C@H]1C[C@H](N)[C@H](O)[C@H](C)O1` [DOXORUBICIN], the EC50 with A498 is 0.00286 µg/mL (≈ 0.00526 µM); with MIA PaCa-2 (Homo sapiens, MIA PaCa-2, 168 h, read-out: ED50 (the source's name)), 0.0061 µg/mL (≈ 0.0112 µM); in the series with PC-3 (Homo sapiens, PC-3, 168 h, read-out: ED50 (the source's name)) it was 0.0577 µg/mL (≈ 0.106 µM); in the series on HT-29 (Homo sapiens, HT-29, 168 h, read-out: ED50 (the source's name)), 0.0287 µg/mL (≈ 0.0528 µM); in the series on MCF7, 0.953 µg/mL (≈ 1.75 µM); with A549, 0.00622 µg/mL (≈ 0.0114 µM).
